# Measured values published in ChEMBL document CHEMBL1221230, “Inhibition of eukaryotic translation elongation by cycloheximide and lactimidomycin” (Nat Chem Biol, 2010).
# The source made the active and inactive calls. The calls are words filed in the database; no cut-off is given here.
# What was measured:
# Saccharomyces cerevisiae [1] = test: Antimicrobial activity against Saccharomyces cerevisiae BY724 expressing ribosomal protein cyh2 and harboring mutation in rpl28; type: functional, organism-based
# In short: (§1)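 Four isogenic S. cerevisiae strain pairs, each differing only by presence or absence of cyh2, exposed to varying compound concentrations; growth read by optical density; IC50 derived per strain, resistance as ratio between paired strains.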
# [2] = Inhibition of elF4A-mediated renilla luciferase translational activity at 0.02 to 5 uM in presence of EMCV IRES element
# [3] = Effect on polyribosome profiling assessed as accumulation of 80S ribosomes after 15 mins by scintillation spectroscopy; type: functional
# In short: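 Capped [³²P]-labelled rabbit β-globin RNA incubated in rabbit reticulocyte lysate with compound for 15 min, then centrifuged through 10–35% sucrose gradient.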
# BT-474 = test: Anticancer activity against human BT474 cells after 24 hrs by [3H]thymidine incorporation assay; type: functional, cell-based
# MDA-MB-231 = test: Anticancer activity against human MDA-MB-231 cells after 24 hrs by [3H]thymidine incorporation assay; type: functional, cell-based
# Oryctolagus cuniculus = species on record: Oryctolagus cuniculus; test: Inhibition of translational activity in rabbit reticulocyte assessed as occurrence of ribosomal arrest at start codon at 200 uM by toeprinting assay; type: functional
# In short: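 Labelled rabbit β-globin mRNA incubated in rabbit reticulocyte lysate with inhibitor; mixture centrifuged through sucrose gradient, 80S fractions taken to isolate stalled ribosomes; primer extended by AMV reverse transcriptase toward stalled ribosome to map arrest site.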
# [4] = target: Elongation factor 2 (Homo sapiens) (UniProt P13639); test: Inhibition of eEF2-mediated tRNA translocation assessed as decrease in tripeptide (Met-Phe-Phe) formation by TLC
# Saccharomyces cerevisiae [5] = test: Fold resistance, ratio of IC50 for Saccharomyces cerevisiae BY740 expressing ribosomal protein cyh2 and harboring mutation in rpl28 to IC50 for Saccharomyces cerevisiae […]; type: functional; in short: as §1
# Saccharomyces cerevisiae [6] = test: Antimicrobial activity against Saccharomyces cerevisiae JB281; type: functional, organism-based; in short: as §1
# MCF7 = test: Anticancer activity against human MCF7 cells after 24 hrs by [3H]thymidine incorporation assay; type: functional, cell-based
# [7] = Inhibition of elF4A-mediated renilla luciferase translational activity at 0.02 to 5 uM in presence of CrPV IRES element
# [8] = target: Elongation factor 2 (Homo sapiens) (UniProt P13639); test: Inhibition of eEF2-mediated tRNA translocation assessed as inhibition of polyphenylalanine synthesis at 200 uM after 10 mins by scintillation counting
smiles,measurement,setting,value
C/C(=C\[C@H](C)C(=O)C[C@H](O)CC1CC(=O)NC(=O)C1)[C@@H]1OC(=O)/C=C/CC/C=C/C=C\[C@@H]1C [LACTIMIDOMYCIN],IC50,Saccharomyces cerevisiae [1],6.53 µM
same,inhibition,[2],Active
same,Activity,[3],Active
same,Activity,BT-474,Active
same,Activity,MDA-MB-231,Active
same,inhibition,Oryctolagus cuniculus,Active
same,inhibition,[4],Active
same,Ratio IC50,Saccharomyces cerevisiae [5],20.5
same,IC50,Saccharomyces cerevisiae [6],0.059 µM
same,Activity,MCF7,Active
same,inhibition,[7],Active
same,inhibition,[8],Active
